Experimental data from different studies.
Compare with care: the assays were run in different laboratories.
Cell line: MCF7
Observed: cell growth or viability

`COc1cccc2c3c(c[n+](C)c12)sc1cccc(F)c13` has an IC50 of 3 µM (MTT; 72 h).
`CC(C)C(=O)Nc1ccc([N+](=O)[O-])c(C(F)(F)F)c1` gave an IC50 of 39 µM (CCK-8; 48 h).
With `Cc1ccc2nc(-c3ccc(F)cc3)[nH]c2c1` the IC50 was 38.6 µM (MTT; 48 h).
The IC50 of `COc1cc2ncnc(Nc3ccc(F)c(Cl)c3)c2cc1NC(=O)N/N=C/c1cccn1CCCN1CCN(C)CC1` is reported as 2.43 µM (MTT; 72 h).
With `O=S(=O)(NN=Cc1cn(CCN2CCOCC2)c2ccccc12)c1ccc(Cl)cc1` the IC50 was 13.2 µM (MTT; 48 h).
The IC50 of `Cc1ccc(-c2csc(Nc3ccc4c(O)ncnc4c3)n2)cc1` is reported as 6.28 µM (MTT).
With `O=C1NC(c2ccccc2)(c2ccccc2)C(=O)N1Cc1cn(-c2c3ccccc3nc3ccccc23)nn1` the IC50 was 42.7 µM (MTT).
For `Nc1ncnc2c1ncn2[C@@H]1O[C@H](CO)[C@@H](O)[C@H]1O`, the IC50 was 48.3 µM (WST-1; 48 h).
The IC50 of `COc1cc(/C=N/c2nc(SC)nn2-c2ccc(C(=O)O)cc2)ccc1O` is reported as 29.4 µM (MTT).
The IC50 of `O=C(N/N=C/c1cccn1CCN1CCOCC1)Nc1cc2c(Nc3ccc(F)c(Cl)c3)ncnc2cc1O[C@H]1CCOC1` is reported as 2.13 µM (MTT; 72 h).
With `COc1cccc2c1C(=O)c1c(O)c3c(c(O)c1C2=O)C[C@@](O)(C(=O)CO)C[C@@H]3O[C@H]1C[C@H](N)[C@H](O)[C@H](C)O1` the IC50 was 0.24 µM (resazurin; 72 h).
For `C1CCCC1.C1CCCC1.[Cl][W][Cl]`, the IC50 was 630 µM (MTT).
`Cc1ccc2nc(-c3ccc(N(C)C)cc3)[nH]c2c1` has an IC50 of 47.7 µM (MTT; 48 h).
`CC(C)Cc1ccc(-c2nn(-c3ccc(S(C)(=O)=O)cc3)cc2/C=N\N=C2/NC(=O)CS2)cc1` gave an IC50 of 6.25 µM (MTT; 48 h).
For `O=C(N/N=C/c1cccn1CCCN1CCCC1)Nc1cc2c(Nc3ccc(F)c(Cl)c3)ncnc2cc1O[C@H]1CCOC1`, the IC50 was 2.41 µM (MTT; 72 h).
`O=C(CCl)Nc1ccc2c(Nc3cccc(C(F)(F)F)c3)ncnc2c1` gave an IC50 of 7.78 µM (MTT; 24 h).
The IC50 of `Cc1ccc(-c2nn(-c3ccc(S(C)(=O)=O)cc3)cc2/C=N\N=c2/[nH]c(-c3ccc([N+](=O)[O-])cc3)cs2)cc1` is reported as 36 µM (MTT; 48 h).
The IC50 of `c1ccc(-c2ccccn2)nc1` is reported as over 50 µM (MTT; 48 h).
With `O=C1Nc2c(C(F)(F)F)cccc2[C@@]1(c1ccc(O)cc1)N1CCC(F)(F)C1` the IC50 was 0.022 µM (resazurin; 72 h).
The IC50 of `COc1ccc(C2=N[C@@H](c3ccc(Cl)cc3)[C@@H](c3ccc(Cl)cc3)N2C(=O)N2CCNC(=O)C2)c(OC(C)C)c1` is reported as 11 µM (MTT; 48 h).
The IC50 of `CSc1nc(N)n(-c2ccc(C(=O)O)cc2)n1` is reported as 32.9 µM (MTT).
`Fc1ccc(-c2nc3ccccc3[nH]2)cc1` gave an IC50 of 68 µM (MTT; 48 h).
`CN1CCN(CCCn2cccc2/C=N/NC(=O)Nc2cc3c(Nc4ccc(F)c(Cl)c4)ncnc3cc2O[C@H]2CCOC2)CC1` gave an IC50 of 2.12 µM (MTT; 72 h).
With `Oc1cccc(-c2nc3ccccc3[nH]2)c1` the IC50 was over 100 µM (MTT; 48 h).
With `COc1cccc(C(=O)O[C@@H]2CN3Cc4c(cc5c(c4OC)OCO5)[C@@]24C=C[C@H](OC)C[C@@H]34)c1` the IC50 was over 10 µM (WST-1).
`COc1cc2ncnc(Nc3ccc(F)c(Cl)c3)c2cc1NC(=O)N/N=C/c1cccn1CCCN(C)C` gave an IC50 of 1.26 µM (MTT; 72 h).
`Cc1ccc2nc(-c3ccccc3Cl)[nH]c2c1` has an IC50 of over 100 µM (MTT; 48 h).
For `FC(F)(F)c1cccc(Nc2ncnc3ccc(-c4ccc(CN5CCOCC5)cc4)cc23)c1`, the IC50 was 4.05 µM (MTT; 24 h).
`COc1cccc2c1C(=O)c1c(O)c3c(c(O)c1C2=O)C[C@@](O)(C(=O)CO)C[C@@H]3O[C@H]1C[C@H](N)[C@H](O)[C@H](C)O1` has an IC50 of 0.09 µM (MTT; 48 h).
With `O=C(/N=C1\S/C(=C\c2ccc(Cl)cc2)C(=O)N1C1CCCCC1)c1ccc2ccccc2c1` the IC50 was 6.93 µM (48 h).
`Oc1ccc(-c2ccc3ncnc(Nc4cccc(C(F)(F)F)c4)c3c2)cc1` has an IC50 of 6.19 µM (MTT; 24 h).
For `Clc1ccccc1-c1nc2ccccc2[nH]1`, the IC50 was 69 µM (MTT; 48 h).
`O=C(NC(=S)N1CCCC1)c1ccc2ccccc2c1` has an IC50 of 3.62 µM (48 h).
`Oc1c(I)cc(I)c2cccnc12` has an IC50 of 75.1 µM (MTT; 48 h).
For `COc1cccc2c1C(=O)c1c(O)c3c(c(O)c1C2=O)C[C@@](O)(C(=O)CO)C[C@@H]3O[C@H]1C[C@H](N)[C@H](O)[C@H](C)O1`, the IC50 was 3.39 µM (MTT).
The IC50 of `COc1cc2ncnc(Nc3ccc(F)c(Cl)c3)c2cc1NC(=O)N/N=C/c1cccn1CCN1CCN(C)CC1` is reported as 1.85 µM (MTT; 72 h).
The IC50 of `O=[N+]([O-])c1ccc(-c2csc(Nc3ccc4c(O)ncnc4c3)n2)cc1` is reported as 3.09 µM (MTT).
`Cc1cc(C)n(-c2nc(Nc3ccc(Br)cc3)nc(N3CCOCC3)n2)n1` has an IC50 of 4.53 µM (MTT; 72 h).
`CCOC(=O)/C=C1\S/C(=N\C(=O)c2ccc3ccccc3c2)N(C2CCCCC2)C1=O` gave an IC50 of 14.9 µM (48 h).
`Oc1ncnc2cc(Nc3nc(-c4ccc(C(F)(F)F)cc4)cs3)ccc12` has an IC50 of 2.86 µM (MTT).
With `CSc1nc(/N=C/c2cc(C)ccc2O)n(-c2ccc(C(=O)O)cc2)n1` the IC50 was 23.9 µM (MTT).
The IC50 of `CC1(C)CC[C@]2(C)CC[C@]3(C)C(=CC[C@@H]4[C@@]5(C)CC[C@H](O)C(C)(C)[C@@H]5CC[C@]43C)[C@@H]2C1` is reported as 63.6 µM (WST-1; 48 h).
For `O=C(NC(=S)NCCNC(=S)NC(=O)c1ccc2ccccc2c1)c1ccc2ccccc2c1`, the IC50 was 1.2 µM (48 h).
The IC50 of `O=c1[nH]c(=S)[nH]c2c1CCCN2` is reported as over 100 µM (MTT; 72 h).
`O=[N+]([O-])c1ccc(-c2nc3ccccc3n2Cc2ccccc2)cc1` gave an IC50 of 9.56 µM (MTT).
With `O=S(=O)(NN=Cc1cn(CCN2CCOCC2)c2ccccc12)c1ccc(F)cc1` the IC50 was 32.6 µM (MTT; 48 h).
The IC50 of `CCN(CC)C/C=N/NC(=O)Nc1cc2c(Nc3ccc(F)c(Cl)c3)ncnc2cc1O[C@H]1CCOC1` is reported as 2.34 µM (MTT; 72 h).
`Cc1ccc2nc(-c3cccc([N+](=O)[O-])c3)[nH]c2c1` gave an IC50 of 19.2 µM (MTT; 48 h).
